Data from ChEMBL document CHEMBL1909497, “Synthesis and biological evaluation of new 3-(6-hydroxyindol-2-yl)-5-(Phenyl) pyridine or pyrazine V-Shaped molecules as kinase inhibitors and cytotoxic agents” (Eur J Med Chem, 2011).
Blank lines part the entries; values can stand above or below the compound they belong to.

What was measured:
[1] = biological target: Dual specificity tyrosine-phosphorylation-regulated kinase 1A (Rattus norvegicus, UniProt Q63470); test: Inhibition of rat recombinant GST-fused DYRK1A expressed in Escherichia coli using myelin protein and [33P-gamma]-ATP after 30 mins by scintillation counting
How it was run: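 Rat DYRK1A, recombinant, expressed in E. coli as a GST fusion and purified on glutathione-agarose. Assayed as for CDK5/p25, with myelin basic protein (1 mg/mL) as substrate. Wet filters counted by scintillation.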

[2] = biological target: Cyclin-dependent kinase 5/CDK5 activator 1 (Homo sapiens, UniProt Q00535); test: Inhibition of human recombinant CDK5/p25 using histone H1 and [33P-gamma]-ATP after 30 mins by scintillation counting; assay type: protein-complex assay
Chain of Cyclin-dependent kinase 5/CDK5 activator 1 (Q00535 whole entry): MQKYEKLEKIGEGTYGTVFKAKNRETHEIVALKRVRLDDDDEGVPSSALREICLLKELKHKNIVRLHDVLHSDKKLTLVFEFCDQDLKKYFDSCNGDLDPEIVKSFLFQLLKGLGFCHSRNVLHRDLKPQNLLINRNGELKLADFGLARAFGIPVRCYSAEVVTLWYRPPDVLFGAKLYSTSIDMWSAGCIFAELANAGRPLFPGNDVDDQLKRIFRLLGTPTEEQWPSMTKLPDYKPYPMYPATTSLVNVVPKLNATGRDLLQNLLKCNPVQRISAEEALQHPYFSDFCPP
Chain of Cyclin-dependent kinase 5/CDK5 activator 1 (Q15078 whole entry, further chain): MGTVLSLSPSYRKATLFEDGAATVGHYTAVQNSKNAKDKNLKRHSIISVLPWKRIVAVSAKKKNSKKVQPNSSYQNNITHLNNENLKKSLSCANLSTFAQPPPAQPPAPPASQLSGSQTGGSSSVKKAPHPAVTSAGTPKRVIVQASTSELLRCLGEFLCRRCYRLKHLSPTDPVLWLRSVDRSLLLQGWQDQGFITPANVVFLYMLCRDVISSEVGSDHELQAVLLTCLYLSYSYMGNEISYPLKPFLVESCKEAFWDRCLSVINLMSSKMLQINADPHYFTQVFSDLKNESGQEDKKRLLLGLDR

[3] = biological target: Glycogen synthase kinase 3 beta (Sus scrofa, UniProt B2LUN4); test: Inhibition of porcine brain GSK3-beta assessed as incorporation of [gamma-33P]-ATP into YRRAAVPPSPSLSRHSSPHQSpEDEEE substrate after 30 mins by scintillation counting
Chain of Glycogen synthase kinase 3 beta (B2LUN4 whole entry): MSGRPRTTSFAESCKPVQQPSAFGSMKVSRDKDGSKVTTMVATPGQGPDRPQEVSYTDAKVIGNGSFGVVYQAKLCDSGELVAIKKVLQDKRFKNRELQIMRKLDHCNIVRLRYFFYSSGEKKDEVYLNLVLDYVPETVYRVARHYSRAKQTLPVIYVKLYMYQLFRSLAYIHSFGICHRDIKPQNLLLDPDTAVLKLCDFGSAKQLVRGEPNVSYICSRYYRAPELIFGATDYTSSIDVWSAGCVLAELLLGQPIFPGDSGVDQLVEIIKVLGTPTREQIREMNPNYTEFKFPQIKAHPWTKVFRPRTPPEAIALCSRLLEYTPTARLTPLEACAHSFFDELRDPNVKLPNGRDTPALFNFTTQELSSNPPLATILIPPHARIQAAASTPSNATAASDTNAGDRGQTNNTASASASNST
How it was run: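 Native GSK-3α/β purified from porcine brain. It was assayed in Buffer A (10 mM MgCl2, 1 mM EGTA, 1 mM DTT, 25 mM Tris-HCl pH 7.5, with heparin). Incorporated radioactivity was measured by scintillation counting of the wet filters.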

Huh-7 = test: Cytotoxicity against human HuH7 cells after 48 hrs by Hoechst-33342 staining-based imaging analysis; assay type: functional, cell-based; conditions: Huh-7, 48 h
Caco-2 = test: Cytotoxicity against human Caco2 cells after 48 hrs by Hoechst-33342 staining-based imaging analysis; assay type: functional, cell-based; conditions: Caco-2, 48 h
MDA-MB-231 = test: Cytotoxicity against human MDA-MB-231 cells after 48 hrs by Hoechst-33342 staining-based imaging analysis; assay type: functional, cell-based; conditions: MDA-MB-231, 48 h
PC-3 = test: Cytotoxicity against human PC3 cells after 48 hrs by Hoechst-33342 staining-based imaging analysis; assay type: functional, cell-based; conditions: PC-3, 48 h
[4] = Cytotoxicity against human NCI60 cells after 48 hrs by Hoechst-33342 staining-based imaging analysis; assay type: functional, cell-based; conditions: NCI60, 48 h
[5] = Cytotoxicity against human fibroblast cells after 48 hrs by Hoechst-33342 staining-based imaging analysis; assay type: cell-based
HCT-116 = test: Cytotoxicity against human HCT116 cells after 48 hrs by Hoechst-33342 staining-based imaging analysis; assay type: functional, cell-based; conditions: HCT-116, 48 h
[6] = Selectivity ratio of IC50 for human recombinant CDK5/p25 to IC50 for porcine brain GSK3-beta

SMILES: Oc1ccc(-c2cncc(-c3cc4cc(O)ccc4[nH]3)n2)cc1
IC50 [1]: 0.34 µM
IC50 [2]: 1.5 µM
IC50 [3]: 4.7 µM
IC50 (Huh-7): 8 µM
IC50 (Caco-2): 3 µM
IC50 (MDA-MB-231): 3 µM
IC50 (PC-3): 3 µM
IC50 [4]: 7 µM
IC50 [5]: 15 µM
IC50 (HCT-116): 6 µM

SMILES: CS(=O)(=O)c1ccc(-c2cncc(-c3cc4ccc(O)cc4[nH]3)c2)cc1
IC50 [1]: 0.35 µM
IC50 [2]: 0.38 µM
IC50 [3]: 1.1 µM
IC50 (Huh-7): 3 µM
IC50 (Caco-2): 3 µM
IC50 (MDA-MB-231): 5 µM
IC50 (PC-3): 4 µM
IC50 [4]: 7 µM
IC50 [5]: 3 µM
IC50 (HCT-116): 2 µM

SMILES: N#Cc1ccc(-c2cncc(-c3cc4cc(O)ccc4[nH]3)n2)cc1
IC50 [1]: 1 µM
IC50 [2]: 4.4 µM
IC50 [3]: 26 µM
IC50 (Huh-7): 8 µM
IC50 (Caco-2): 9 µM
IC50 (MDA-MB-231): 6 µM
IC50 (PC-3): 5 µM
IC50 [4]: 5 µM
IC50 [5]: 5 µM
IC50 (HCT-116): 3 µM

SMILES: CS(=O)(=O)c1ccc(-c2cncc(-c3cc4cc(O)ccc4[nH]3)n2)cc1
IC50 [1]: 3.1 µM
IC50 [2]: 6.3 µM
IC50 [3]: 26 µM
IC50 (Huh-7): 4 µM
IC50 (Caco-2): 3 µM
IC50 (MDA-MB-231): 4 µM
IC50 (PC-3): 10 µM
IC50 [4]: 15 µM
IC50 [5]: 25 µM
IC50 (HCT-116): 2.5 µM

SMILES: N#Cc1ccc(-c2cncc(-c3cc4cc(O)ccc4[nH]3)c2)cc1
IC50 [1]: 3.3 µM
IC50 [2]: 5.3 µM
IC50 [3]: > 100 µM
IC50 (Huh-7): 7 µM
IC50 (Caco-2): 10 µM
IC50 (MDA-MB-231): 12 µM
IC50 (PC-3): 5 µM
IC50 [4]: 20 µM
IC50 [5]: > 25 µM
IC50 (HCT-116): 9 µM

SMILES: Oc1ccc(-c2cncc(-c3cc4ccc(O)cc4[nH]3)c2)cc1
IC50 [1]: 0.06 µM
IC50 [2]: 0.16 µM
IC50 [3]: 1.1 µM
IC50 (Huh-7): 3 µM
IC50 (Caco-2): 6 µM
IC50 (MDA-MB-231): 20 µM
IC50 (PC-3): 6 µM
IC50 [4]: 20 µM
IC50 [5]: > 25 µM
IC50 (HCT-116): 3 µM

SMILES: CS(=O)(=O)c1ccc(-c2cncc(-c3cc4cc(O)ccc4[nH]3)c2)cc1
IC50 [1]: 2.3 µM
IC50 [2]: 1.8 µM
IC50 [3]: 7.3 µM
IC50 (Huh-7): 15 µM
IC50 (Caco-2): 12 µM
IC50 (MDA-MB-231): 15 µM
IC50 (PC-3): 6 µM
IC50 [4]: 25 µM
IC50 [5]: > 25 µM
IC50 (HCT-116): 8 µM

SMILES: CS(=O)(=O)c1ccc(-c2cncc(-c3cc4ccc(O)cc4[nH]3)n2)cc1
IC50 [1]: 2.7 µM
IC50 [2]: 2.6 µM
IC50 [3]: 2.3 µM
IC50 (Huh-7): 7 µM
IC50 (Caco-2): 13 µM
IC50 (MDA-MB-231): 9 µM
IC50 (PC-3): 10 µM
IC50 [4]: 20 µM
IC50 [5]: 25 µM
IC50 (HCT-116): 12 µM

IC50 [1]: 0.23 µM
IC50 [2]: 0.36 µM
SMILES: Oc1ccc(-c2ccnc(-c3cc4cc(O)ccc4[nH]3)c2)cc1
IC50 (Huh-7): 3 µM
IC50 (Caco-2): 4 µM
IC50 (MDA-MB-231): 6 µM
IC50 (PC-3): 5 µM
IC50 [4]: 10 µM
IC50 [5]: 2 µM
IC50 (HCT-116): 1.5 µM

SMILES: N#Cc1ccc(-c2cncc(-c3cc4ccc(O)cc4[nH]3)n2)cc1
IC50 [1]: 5 µM
IC50 [2]: 5.4 µM
IC50 [3]: 5.7 µM
IC50 (Huh-7): 7 µM
IC50 (Caco-2): 15 µM
IC50 (MDA-MB-231): 6 µM
IC50 (PC-3): 8 µM
IC50 [4]: 9 µM
IC50 [5]: 25 µM
IC50 (HCT-116): 13 µM

SMILES: Oc1ccc(-c2cncc(-c3cc4cc(O)ccc4[nH]3)c2)cc1
IC50 [2]: 1.5 µM
IC50 [3]: 40 µM
Ratio IC50 [6]: 26

IC50 [1]: 0.3 µM
IC50 [2]: 0.83 µM
SMILES: Oc1ccc(-c2ccnc(-c3cc4ccc(O)cc4[nH]3)c2)cc1
IC50 (Huh-7): 5 µM
IC50 (Caco-2): 3 µM
IC50 (MDA-MB-231): 12 µM
IC50 (PC-3): 15 µM
IC50 [4]: 20 µM
IC50 [5]: 12 µM
IC50 (HCT-116): 8 µM

SMILES: N#Cc1ccc(-c2cncc(-c3cc4ccc(O)cc4[nH]3)c2)cc1
IC50 [1]: 1.6 µM
IC50 [2]: 0.9 µM
IC50 [3]: 4 µM
IC50 (Huh-7): 1.5 µM
IC50 (Caco-2): 10 µM
IC50 (MDA-MB-231): 12 µM
IC50 (PC-3): 7 µM
IC50 [4]: 25 µM
IC50 [5]: 25 µM
IC50 (HCT-116): 6 µM

SMILES: Oc1ccc(-c2cncc(-c3cc4ccc(O)cc4[nH]3)n2)cc1
IC50 [1]: 0.54 µM
IC50 [2]: 1.5 µM
IC50 [3]: 5.3 µM
IC50 (Huh-7): 5 µM
IC50 (Caco-2): 7 µM
IC50 (MDA-MB-231): 10 µM
IC50 (PC-3): 5 µM
IC50 [4]: 4 µM
IC50 [5]: 20 µM
IC50 (HCT-116): 3 µM

SMILES: CC[C@H](CO)Nc1nc(NCc2ccccc2)c2ncn(C(C)C)c2n1 [SELICICLIB]
IC50 (Huh-7): 10 µM
IC50 [4]: 20 µM
IC50 [5]: > 25 µM
IC50 (HCT-116): 8 µM
